# This excerpt belongs to a sample that is enriched for hits.
# Biofilm kill mix: mixtures killing C. albicans biofilm; C. albicans biofilm persisters + clotrimazole, fluorescence viability; primary screen in compound mixtures of four per well; inhibition, % at 7.6 µM; hit rate 0.02% among 120,000; AID 1242;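 active means inhibition above 30.3% in the primary screen of four-compound pools, then above 30% when the compound was retested; inconclusive means passed the primary limit but could not be retested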;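 further: compounds exposed to preformed 24 h biofilms for 48 h; 0% = untreated biofilm control and 100% = clotrimazole plus chlorhexidine kill blank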
#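 Probe or stimulus – Clotrimazole 50 µg/mL co-treatment · System – C. albicans biofilms · Schedule – 24 h biofilm formation, then 48 h compound exposure, 37 °C · Evaluation – percent inhibition of biofilm viability · Technique – 2-h Alamar Blue fluorescence, 535/590 nm excitation/emission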
# ROMK mod: modulates human ROMK potassium channel activity. AID 1918. hit rate 2% among 130,000. B-score at 10 µM. Tet-inducible ROMK, thallium flux fluorescence; actives lie on both sides;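 active means signal ratio slope over the read window, or its plate-corrected B-score, at least 3 SD from the plate mean, either direction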;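 further: B-score of the F/F0 ratio slope over 7 to 12 s after thallium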
# Target sequence (P48048 whole entry, looked up): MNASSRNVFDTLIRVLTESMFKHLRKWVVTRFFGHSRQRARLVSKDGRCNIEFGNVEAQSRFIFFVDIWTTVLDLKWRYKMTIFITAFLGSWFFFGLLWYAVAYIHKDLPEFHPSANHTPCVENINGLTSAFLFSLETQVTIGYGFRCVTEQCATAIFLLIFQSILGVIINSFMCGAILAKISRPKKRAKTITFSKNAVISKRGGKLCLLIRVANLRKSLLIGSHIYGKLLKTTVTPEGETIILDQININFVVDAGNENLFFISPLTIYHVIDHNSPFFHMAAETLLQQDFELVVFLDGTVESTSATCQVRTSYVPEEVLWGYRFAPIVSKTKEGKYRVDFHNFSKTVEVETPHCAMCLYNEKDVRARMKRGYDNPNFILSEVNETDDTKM
# ROMK retest: confirmation of human ROMK potassium channel modulators; shares compounds with ROMK mod; ROMK thallium flux, fluorescence ratio; hits give low values; normalized thallium flux (F/F0 slope) at 10 µM; hit rate 54% among 3,000; AID 1917;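 active means Flux at 10 µM at least 3 SD below or above vehicle control mean in one or both replicates; inconclusive means no clear call, values can overlap the other calls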
# Numbers without * were called inactive; ? = inconclusive; nt = no result given.
SMILES,Biofilm kill mix,ROMK mod,ROMK retest
CCOc1ccc(C(C)=O)cc1NC(=O)/C=C\C(=O)O,16,nt,nt
O=[N+]([O-])c1ccc(COc2ccc(Br)cc2CN2CCOCC2)cc1,-6,-0.59,nt
O=[N+]([O-])c1ccc(CN2CCOCCOCCN(Cc3ccc([N+](=O)[O-])cc3)CCOCC2)cc1,17,-9.9*,0.012*
Fc1ccc2[nH]c3c(N4CCN(C5CCCCC5)CC4)ncnc3c2c1,nt,0.073,nt
CC(=O)c1ccc(N/N=C(/C(N)=O)C2=NC(C)(C)Cc3ccccc32)cc1,1,-5.4*,0.049*
Cc1cc(C)nc(N2CCCC(C(=O)NCc3ccccc3F)C2)n1 (configuration not stated),7,-1.4,nt
Cc1cc(C)nc(SCc2ccc(C(=O)N/N=C3\CCCC(=O)C3)cc2)n1,3,0.074,nt
Cc1c(N2C(=O)c3cccc4cccc(c34)C2=O)cnn1C,4,nt,nt
COc1ccc(CCn2c(C)nc3ccccc3c2=O)cc1OC,19,1.3,nt
[N-]=[N+]=CC(=O)c1ccnc(C(=O)C=[N+]=[N-])c1,nt,0.61,nt
CCC(C)(C)C1CCc2c(sc(NC(=O)c3ccccc3C(=O)O)c2C#N)C1 (configuration not stated),16,nt,0.11*
Cc1nn(-c2ccccc2)c(Cl)c1/C=C(\C#N)C(=O)NC(C)C,10,nt,0.038*
CC(OC(=O)c1cc(=O)[nH]c2ccccc12)C(=O)c1ccccc1 (configuration not stated),-4,-0.87,nt
Oc1ccc(Nc2nc(NCC3CCCO3)c3ccccc3n2)cc1 (configuration not stated),nt,-5.5*,0.055*
CN(C)CCCN1C(=O)c2cccc3c([N+](=O)[O-])ccc(c23)C1=O,11,-4.8*,0.038*
CCCn1c(SCC(=O)Nc2ccccc2N2CCCCC2)nc2c1c(=O)n(C)c(=O)n2C,nt,-2.6*,0.064*
CN(CCCC(=O)Nc1ccncc1)S(=O)(=O)c1ccc(Cl)cc1,nt,-3.4*,0.065*
C=CCn1c(SCC(N)=O)nnc1-c1cnccn1,14,0.53,nt
CC(C)c1onc(C(=O)N2CCCCCC2)c1[N+](=O)[O-],18,-0.82,nt
COc1ccc(-c2nc3n(c2C)CCC3)cc1,19,nt,nt
Cn1nc(C(=O)N2CCN(C(c3ccccc3)c3ccccc3)CC2)c2ccccc2c1=O,10,nt,0.06*
C=CCn1c(=N)n(CC(O)c2ccco2)c2ccccc21 (configuration not stated),nt,-1.3,nt
O=C(/C=C/c1c(Cl)cccc1Cl)NCc1ccco1,4,1.7*,0.079
Cc1ccc(Oc2ncnc(N)c2[N+](=O)[O-])cc1C,16,-0.7,nt
COc1nccnc1NS(=O)(=O)c1ccc(N=Cc2c(C)[nH]n(-c3ccc(Cl)cc3)c2=O)cc1,20,nt,nt
SMILES,Biofilm kill mix,ROMK mod,ROMK retest
Cc1cc(Br)cn2ccnc12,nt,1.2*,0.08
COc1ccc(C(=O)/C(=C\c2ccco2)N2C=CC=CC2=C(C#N)C#N)cc1,nt,nt,0.038*
CCOC(=O)c1[nH]c(=O)[nH]c1CN(Cc1ccco1)Cc1[nH]c(=O)[nH]c1C(=O)OCC,22,-0.19,nt
COc1ccccc1CNC(=O)C/C(C)=N/NC(=O)Cc1ccc(OC)c(OC)c1,22,1.2,nt
NS(=O)(=O)c1ccc(CNC(=O)/C=C/c2cccc([N+](=O)[O-])c2)cc1,20,nt,nt
Oc1ccccc1Nc1nc(NCC2CCCO2)c2ccccc2n1 (configuration not stated),nt,-0.12,nt
CC(C)(C)NC(=S)NC1CC1,7,nt,nt
CCC(c1nnnn1C(C)(C)CC)N(CCCN1CCOCC1)Cc1cc2cccc(C)c2[nH]c1=O (configuration not stated),nt,-2.5,nt
CCCCOC(=O)Cn1c2ccc(OC)cc2c2nc3ccccc3nc21,nt,-4.2*,0.056*
Cc1cccc(-c2ncc(CN3CCCC(CO)(Cc4ccccc4C)C3)cn2)c1 (configuration not stated),1,0.62,nt
COC(=O)c1ccc(Cn2cc(C(F)(F)F)cc([N+](=O)[O-])c2=O)cc1,9,0.58,nt
Cc1nc2c(sc3nc4c(cc32)COC(C)(C)C4)c(=O)n1Cc1ccccc1,nt,-0.88,nt
CCOCCCNC(=O)c1cc(=O)n(Cc2cccc(C)c2)c2ccccc12,6,0.3,nt
O=C1c2cccc(OCC(=O)N3CCCc4ccccc43)c2CCN1Cc1cccnc1,4,0.19,nt
COc1ccc(Cl)cc1NC(=O)Cn1c(NCCO)nc2ccccc21,12,1.4,nt
COc1cc(CNCCNC(=O)c2nonc2N)ccc1OCc1ccc(Cl)cc1,24,-3.1*,0.053*
CO/C=C\C=C/c1nnn(-c2ccc(Cl)cc2)n1,-2,-0.34,nt
O=C(CCC(=O)Nc1ccccc1)NNS(=O)(=O)c1ccccc1[N+](=O)[O-],6,0.44*,0.087
Cc1ccc(C)c(N2CCN(S(=O)(=O)c3ccc4c(c3)CCC(=O)N4)CC2)c1,nt,0.039,nt
Cc1ccc2c(c1)N(CC(=O)NCCc1c[nH]c3ccccc13)C(=O)CO2,nt,-1.2,nt
Cc1ccc(CN2C3CCCC2CC(NC(=O)c2ccc(C)cc2)C3)cc1 (configuration not stated),17,-2.7*,0.056*

# Screening data from PubChem.
